This is an account of results in ChEMBL document CHEMBL2375262, “Thiazolidin-4-one and thiazinan-4-one derivatives analogous to rosiglitazone as potential antihyperglycemic and antidyslipidemic agents” (2013).

The structures appear in SMILES notation.

Holding throughout (type): functional
Assay [1] relates to Mus musculus. Briefly: Antidyslipidemic activity in db/db mouse assessed as increase in plasma HDL-cholesterol level at 30 mg/kg, po qd administered 15 days […] relative to vehicle-treated control.
Assay [2] has as its system Mus musculus. Briefly: Antihyperglycemic activity in db/db mouse assessed as inhibition of post prandial blood glucose level at 30 mg/kg, po qd administered 15 days by OGTT relative to vehicle-treated control. Conditions: 360 h. An outline of the steps: (§1)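 Male db/db mice, 10-12 weeks, >40 g, with blood glucose 180-300 mg/dl; six per group. Dosed orally once daily in 1% gum acacia on days 1-15, with vehicle controls. Blood glucose was read daily. OGTT on days 10 and 15 after an overnight fast: glucose at -30, 0, 30, 60, 90 and 120 min around an oral 3.0 g/kg glucose load. Activity was taken from AUC versus control; Dunnett's test.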

For assay [3], the system named is Mus musculus. The experiment in a line: Antidyslipidemic activity in db/db mouse assessed as decrease in plasma total cholesterol level at 30 mg/kg, po qd administered 15 days measured on day 16 […] relative to vehicle-treated control. Further details: scale not given: the % may be the effect or the level left. An outline of the steps:
(§2)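 Male db/db mice, 10-12 weeks old, over 40 g. After a 3-day vehicle run-in, animals with blood glucose 180-300 mg/dl were placed in groups of six and gavaged once daily on days 1-15 with a suspension in 1% gum acacia. Controls received vehicle. Terminal retro-orbital plasma was assayed for triglycerides, total and HDL-cholesterol with colorimetric kits. Dunnett's test was used.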

Assay [4] relates to Mus musculus. Briefly: Antidyslipidemic activity in db/db mouse assessed as decrease in plasma triglycerides level at 30 mg/kg, po qd administered 15 days measured on day 16 by ELISA relative to vehicle-treated control. Set-up: scale not given: the % may be the effect or the level left. Conditions: in the assay text read “by colorimetric assay” for “by ELISA”. An outline of the steps:
as §2
A general note: An ELISA detects its analyte on a solid surface through an enzyme-linked reagent.

In assay [5] the test system is Mus musculus. The experiment in a line: Insulin resistance reversal activity in db/db mouse assessed as decrease in plasma insulin level at 30 mg/kg, po qd administered 15 days measured on day 16 by ELISA relative to vehicle-treated control. Set-up: scale not given: the % may be the effect or the level left. The essentials:
(§3)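 db/db males, 10-12 weeks, >40 g, baseline glucose 180-300 mg/dl, n=6 per group. Oral suspension in 1% gum acacia given once daily for days 1-15; vehicle controls. At study end, retro-orbital plasma insulin was measured by ELISA. Groups were compared by Dunnett's test.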

The test system of assay [6] is L6. The experiment in a line: Antihyperglycemic activity in rat L6 cells assessed as increase in 2-deoxy-[3H]-D-glucose uptake at 10 uM after 18 hrs by liquid scintillation counting analysis relative to control. The essentials: (§4)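 L6 myoblasts were differentiated to myotubes in DMEM with 2% FBS, then treated for 18 h. After washes, cells took up 3 µCi 2-deoxy-[3H]D-glucose plus 20 µM unlabelled 2-deoxyglucose in HEPES-buffered saline for 15 min. Cells were lysed in 0.1 N NaOH and counted by scintillation; results are % increase over control.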

Assay [7] has as its system Mus musculus. Briefly: Antihyperglycemic activity in db/db mouse assessed as inhibition of post prandial blood glucose level at 30 mg/kg, po qd administered 15 days measured on day 10 by OGTT relative to vehicle-treated control. The essentials: as §1
The test system of assay [8] is Mus musculus. The experiment in a line: Antihyperglycemic activity in db/db mouse assessed as reduction of blood glucose level at 30 mg/kg, po qd measured daily for 15 days relative to vehicle-treated control. Set-up: scale not given: the % may be the effect or the level left. The essentials:
as §1

The next assay concerns 3T3-L1. The experiment in a line: Induction of adipogenesis in mouse 3T3L1 cells assessed as accumulation of lipid droplets at 10 uM measured on day 9 by Oil Red O staining method relative to control. An outline of the steps: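 3T3-L1 preadipocytes, 2 days post-confluence, were induced with 0.5 mM IBMX, 0.25 µM dexamethasone and insulin in DMEM/10% FBS with compound present. After 3 days, medium changed to insulin alone, then to DMEM/10% FBS. On day 9, lipid droplets were stained with 0.36% Oil Red O in 60% isopropanol for 30 min and examined by microscope.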

In assay [9] the test system is Mus musculus. Briefly: Antihyperglycemic activity in db/db mouse assessed as inhibition of post prandial blood glucose level at 100 mg/kg, po qd administered 15 days measured on day 10 by OGTT relative to vehicle-treated control. The essentials:
as §1

Assay [10] concerns Mus musculus. The experiment in a line: Antidyslipidemic activity in db/db mouse assessed as decrease in plasma total cholesterol level at 100 mg/kg, po qd administered 15 days […] relative to vehicle-treated control. Further details: scale not given: the % may be the effect or the level left.
The test system of assay [11] is Mus musculus. Briefly: Antidyslipidemic activity in db/db mouse assessed as decrease in plasma triglycerides level at 100 mg/kg, po qd administered 15 days […] relative to vehicle-treated control. Further details: scale not given: the % may be the effect or the level left.
Assay [12] has as its system Mus musculus. Briefly: Antihyperglycemic activity in db/db mouse assessed as inhibition of post prandial blood glucose level at 100 mg/kg, po qd administered 15 days by OGTT relative to vehicle-treated control. Particulars: 360 h. An outline of the steps: as §1
For assay [13], the system named is Mus musculus. The experiment in a line: Insulin resistance reversal activity in db/db mouse assessed as decrease in plasma insulin level at 100 mg/kg, po qd administered 15 days measured on day 16 by ELISA relative to vehicle-treated control. Further details: scale not given: the % may be the effect or the level left. An outline of the steps:
as §3

In assay [14] the test system is Mus musculus. The experiment in a line: Antihyperglycemic activity in db/db mouse assessed as reduction of blood glucose level at 100 mg/kg, po qd measured daily for 15 days relative to vehicle-treated control. Further details: scale not given: the % may be the effect or the level left. An outline of the steps:
as §1

In assay [15] the test system is Mus musculus. The experiment in a line: Antidyslipidemic activity in db/db mouse assessed as increase in plasma HDL-cholesterol level at 100 mg/kg, po qd administered 15 days […] relative to vehicle-treated control.
Assay [16] concerns L6. Briefly: Antihyperglycemic activity in rat L6 cells assessed as increase in 2-deoxy-[3H]-D-glucose uptake at 50 uM after 18 hrs by liquid scintillation counting analysis relative to control. An outline of the steps:
as §4

Turning to `CN(CCOc1ccc(C2NC(=O)CCS2)cc1)c1ccccn1` (configuration not stated), the Activity was 1.46% in the assay with Mus musculus [1]; 15.1% in the assay on Mus musculus [3]; 13.2% in the assay on Mus musculus [4]; 28.8% with Mus musculus [5]; 53.5% with L6 [6]; 30.4% in the assay with Mus musculus [8]. Also, the values for the inhibition in vivo at 30 mg/kg in the assay on Mus musculus [2] and in the assay with Mus musculus [7] were -44.9% and -40.8%, respectively.

Consider `CN(CCOc1ccc(C2SCCC(=O)N2C2CC2)cc1)c1ccccn1` (configuration not stated), for which the Activity stood at 3.38% with Mus musculus [1]; 29.5% in the assay on Mus musculus [3]; 29.9% with Mus musculus [4]; 26.6% with Mus musculus [5]; 69.5% with L6 [6]; 22.4% with Mus musculus [8]. The inhibition in vivo (usually the change of the read-out against control, counted positive when it falls) at 30 mg/kg in the assay with Mus musculus [2] was -27.9%; in the assay on Mus musculus [7], -20.4%.

With `CC(C)N1C(=O)CCSC1c1ccc(OCCN(C)c2ccccn2)cc1` (configuration not stated), the Activity in the assay with L6 [6] was determined as 14.8%.

Take `CCCCN1C(=O)CCSC1c1ccc(OCCN(C)c2ccccn2)cc1` (configuration not stated): the Activity in the assay with L6 [6] came to 35.4%.

Regarding `CN(CCOc1ccc(C2SCCC(=O)N2Cc2ccccc2)cc1)c1ccccn1` (configuration not stated), the Activity is listed as 6.47% in the assay with Mus musculus [1]; 9.88% in the assay with Mus musculus [3]; 25.6% in the assay on Mus musculus [4]; 21.5% in the assay with Mus musculus [5]; 33% in the assay with L6 [6]; 19.1% in the assay with Mus musculus [8]. Further, the inhibition in vivo at 30 mg/kg in the assay on Mus musculus [2] was -42.6%; with Mus musculus [7], -29.4%.

For `CCCCN1C(=O)C[S+]([O-])C1c1ccc(OCCN(C)c2ccccn2)cc1` (configuration not stated), the Activity is reported as 39.6% in the assay with Mus musculus [1]; 10.8% in the assay with Mus musculus [3]; 19.2% with Mus musculus [4]; 24.6% with Mus musculus [5]; 25.9% with Mus musculus [8]. The inhibition in vivo at 30 mg/kg was -27.2% in the assay with Mus musculus [2] and -12.9% in the assay with Mus musculus [7].

For `CN(CCOc1ccc(C2N(Cc3ccccc3)C(=O)C[S+]2[O-])cc1)c1ccccn1` (configuration not stated), the Activity is listed as 20% with Mus musculus [1]; 18.4% in the assay on Mus musculus [4]; 20.4% in the assay with Mus musculus [5]; 45.5% with L6 [6]; 22.1% in the assay on Mus musculus [8]. In addition, the values for the inhibition in vivo at 30 mg/kg in the assay with Mus musculus [2] and in the assay with Mus musculus [7] were -20.2% and -6.4%, respectively.

In the case of `CCCCN1C(=O)CS(=O)(=O)C1c1ccc(OCCN(C)c2ccccn2)cc1` (configuration not stated), the Activity with Mus musculus [1] is listed as 25.7%; with Mus musculus [3], 7.2%; in the assay on Mus musculus [4], 14.7%; with Mus musculus [5], 28.8%; with L6 [6], 51.3%; in the assay with Mus musculus [8], 30.2%.

With `CN(CCOc1ccc(C2SCC(=O)N2C2CC2)cc1)c1ccccn1` (configuration not stated), the Activity in the assay on Mus musculus [1] came to 8.8%; with Mus musculus [3], 12.6%; in the assay with Mus musculus [4], 15.6%; in the assay on 3T3-L1, 3.87%; with Mus musculus [5], 31.8%; in the assay with L6 [6], 67.2%. In addition, the Activity in the assay with Mus musculus [8] worked out at 25.6%. In addition, the inhibition in vivo at 30 mg/kg in the assay on Mus musculus [2] was -40.9%; in the assay with Mus musculus [7], -26.6%.

For the molecule `CCCCN1C(=O)CSC1c1ccc(OCCN(C)c2ccccn2)cc1` (configuration not stated), the Activity with Mus musculus [1] is 10.1%; with Mus musculus [3] it was 4.8%; in the assay on Mus musculus [4], 31.8%; in the assay on Mus musculus [5] it was 17.6%; with Mus musculus [8], 22.1%. Moreover, the results for the inhibition in vivo at 30 mg/kg in the assay with Mus musculus [2] and in the assay with Mus musculus [7] were -25.4% and -20.2%, respectively.

Turning to `CN(CCOc1ccc(C2SCC(=O)N2Cc2ccccc2)cc1)c1ccccn1` (configuration not stated), the Activity in the assay on Mus musculus [1] was determined as 22.2%; in the assay on Mus musculus [3] it was 10.2%; in the assay with Mus musculus [4], 9.83%; with Mus musculus [5] it was 22.4%; with Mus musculus [8] it was 15.4%. In addition, the inhibition in vivo at 30 mg/kg was -16.4% in the assay with Mus musculus [2] and -4.3% with Mus musculus [7].

Turning to `CN(CCOc1ccc(C2NC(=O)CS2)cc1)c1ccccn1` (configuration not stated), the inhibition in vivo at 30 mg/kg is -36.6% in the assay with Mus musculus [2] and -25.9% in the assay on Mus musculus [7]. For the same molecule, the Activity was determined as 19.3% in the assay with Mus musculus [3]; 14% with Mus musculus [4]; 5.53% in the assay with 3T3-L1; 27.4% in the assay on Mus musculus [5]; 51.9% with L6 [6]; 18.5% in the assay with Mus musculus [8].

As for `CN(C)C(=N)NC(=N)N` [METFORMIN], the inhibition in vivo at 100 mg/kg in the assay with Mus musculus [9] came to 29.1%; in the assay on Mus musculus [12], 29.7%. Further, the Activity in the assay on Mus musculus [10] is 14.6%; with Mus musculus [11], 12.1%; in the assay on Mus musculus [13], 37%; with Mus musculus [14], 23.7%; in the assay with Mus musculus [15], 6.8%.

In the case of `CN(CCOc1ccc(CC2SC(=O)NC2=O)cc1)c1ccccn1` (configuration not stated) [ROSIGLITAZONE], the inhibition in vivo at 30 mg/kg in the assay with Mus musculus [2] is -40.7%; in the assay on Mus musculus [7] it was -33.3%. Also, the Activity amounted to 26.4% with Mus musculus [3]; 32.5% in the assay on Mus musculus [4]; 24% in the assay with 3T3-L1; 44.8% in the assay on Mus musculus [5]; 61.6% in the assay with L6 [16]; 53.7% in the assay with Mus musculus [8].
